pIC50: −log10 of the molar value. ≈ marks a conversion by molar mass, not a printed value.
How the values were obtained:
[1] = Inhibition of soybean lipoxygenase assessed as inhibition of sodium linolate conversion to 13-hydroperoxylinoleic acid after 4 mins by spectrophotometry; design: species or system Glycine max; settings: read-out: IC50
Bacillus cereus [2] = test: Antibacterial activity against Bacillus cereus clinical isolate after 24 hr by microdilution test; assay type: functional
Outline: (§1)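 Broth microdilution in LB medium, about 1.0×10^4 cfu per well; compounds from 1 mg/ml stocks in 5% DMSO. Incubated 24 h. MIC is the lowest concentration with no visible growth under a binocular microscope. Run in duplicate, repeated three times.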

Escherichia coli [3] = test: Bactericidal activity against Escherichia coli ATCC 35210 after 72 hrs by serial subcultivation method; assay type: functional; settings: ATCC 35210, 72 h
Listeria monocytogenes [4] = test: Bactericidal activity against Listeria monocytogenes NCTC 7973 after 72 hrs by serial subcultivation method; assay type: functional; settings: NCTC 7973, 72 h
Aspergillus flavus [5] = test: Antifungal activity against Aspergillus flavus ATCC 9643 after 72 hrs by serial dilution technique; assay type: functional; settings: ATCC 9643, 72 h
Outline: (§2)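 Serial dilution in malt broth; compounds from 1 mg/ml stocks in 5% DMSO; 72 h at 28 °C. MIC is the lowest concentration with no visible growth under a binocular microscope. Run in duplicate, repeated three times.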

Aspergillus flavus [6] = test: Fungicidal activity against Aspergillus flavus ATCC 9643 after 72 hrs by serial subcultivation method; assay type: functional; settings: ATCC 9643, 72 h
Talaromyces funiculosus [7] = test: Antifungal activity against Penicillium funiculosum ATCC 36839 after 72 hrs by serial dilution technique; assay type: functional; settings: ATCC 36839, 72 h; outline: as §2
Micrococcus flavus [8] = test: Antibacterial activity against Micrococcus flavus ATCC 10240 after 24 hr by microdilution test; assay type: functional; settings: ATCC 10240, 24 h; outline: as §1
Penicillium ochrochloron [9] = test: Antifungal activity against Penicillium ochrochloron ATCC 9112 after 72 hrs by serial dilution technique; assay type: functional; settings: ATCC 9112, 72 h; outline: as §2
Pseudomonas aeruginosa [10] = test: Bactericidal activity against Pseudomonas aeruginosa ATCC 27853 after 72 hrs by serial subcultivation method; assay type: functional; settings: ATCC 27853, 72 h
Staphylococcus aureus [11] = test: Bactericidal activity against Staphylococcus aureus ATCC 6538 after 72 hrs by serial subcultivation method; assay type: functional; settings: ATCC 6538, 72 h
Aspergillus fumigatus [12] = test: Fungicidal activity against Aspergillus fumigatus after 72 hrs by serial subcultivation method; assay type: functional
Mus musculus [13] = test: Antiinflammatory activity in AKR mouse assessed as inhibition of carrageenan-induced paw edema at 0.01 mmol/kg, ip measured after 3.5 hrs of carrageenan-challenge; assay type: functional
Outline: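 AKR mice of both sexes (pregnant females excluded), 6-10 per group, fasted during the experiment. Edema induced by intradermal 0.05 mL of 2% carrageenin into the right hind paw. Compound given at 0.01 mmol/kg ip, suspended in water with Tween-80, at the same time as carrageenin.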

[14] = target: T1, Prostaglandin G/H synthase 1 (Ovis aries) (UniProt P05979); test: Inhibition of ovine COX1 assessed as inhibition of PGF2a production by enzyme immunoassay; design: concentration or dose not given beside the values; settings: concentration not given here
T1 sequence (whole entry): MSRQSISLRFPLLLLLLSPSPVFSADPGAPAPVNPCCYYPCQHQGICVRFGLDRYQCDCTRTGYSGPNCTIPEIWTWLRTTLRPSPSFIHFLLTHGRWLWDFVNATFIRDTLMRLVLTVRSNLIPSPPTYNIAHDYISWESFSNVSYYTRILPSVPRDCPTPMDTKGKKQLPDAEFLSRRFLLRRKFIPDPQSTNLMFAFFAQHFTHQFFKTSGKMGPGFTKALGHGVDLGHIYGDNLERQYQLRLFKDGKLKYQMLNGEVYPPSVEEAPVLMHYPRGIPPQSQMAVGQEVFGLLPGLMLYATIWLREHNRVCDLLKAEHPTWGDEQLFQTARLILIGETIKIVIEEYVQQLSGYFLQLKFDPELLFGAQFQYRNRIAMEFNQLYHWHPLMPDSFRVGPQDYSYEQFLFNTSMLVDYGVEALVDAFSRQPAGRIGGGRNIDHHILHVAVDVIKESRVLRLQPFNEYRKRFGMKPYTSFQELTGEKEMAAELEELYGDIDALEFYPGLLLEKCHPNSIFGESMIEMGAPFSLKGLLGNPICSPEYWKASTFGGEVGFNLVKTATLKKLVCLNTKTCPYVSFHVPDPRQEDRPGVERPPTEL
Outline: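 Ovine COX-1 from a commercial screening kit, tested with 0.1 µM arachidonic acid, which is below the saturating level. COX-derived PGH2 is reduced by SnCl2 to PGF2a, quantified by enzyme immunoassay with a broad prostaglandin antibody. At least triplicate.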

Staphylococcus aureus [15] = test: Antibacterial activity against Staphylococcus aureus ATCC 6538 after 24 hr by microdilution test; assay type: functional; settings: ATCC 6538, 24 h; outline: as §1
Aspergillus fumigatus [16] = test: Antifungal activity against Aspergillus fumigatus after 72 hrs by serial dilution technique; assay type: functional; outline: as §2
Penicillium ochrochloron [17] = test: Fungicidal activity against Penicillium ochrochloron ATCC 9112 after 72 hrs by serial subcultivation method; assay type: functional; settings: ATCC 9112, 72 h
Talaromyces funiculosus [18] = test: Fungicidal activity against Penicillium funiculosum ATCC 36839 after 72 hrs by serial subcultivation method; assay type: functional; settings: ATCC 36839, 72 h
Listeria monocytogenes [19] = test: Antibacterial activity against Listeria monocytogenes NCTC 7973 after 24 hr by microdilution test; assay type: functional; settings: NCTC 7973, 24 h; outline: as §1
Aspergillus niger [20] = test: Fungicidal activity against Aspergillus niger ATCC 6275 after 72 hrs by serial subcultivation method; assay type: functional; settings: ATCC 6275, 72 h
Trichoderma viride [21] = test: Antifungal activity against Trichoderma viride IAM 5061 after 72 hrs by serial dilution technique; assay type: functional; settings: IAM 5061, 72 h; outline: as §2
Mus musculus [22] = test: Acute toxicity in AKR mouse up to 0.5 mmol/kg, ip; assay type: organism-based; settings: in vivo
Bacillus cereus [23] = test: Bactericidal activity against Bacillus cereus clinical isolate after 72 hrs by serial subcultivation method; assay type: functional
Escherichia coli [24] = test: Antibacterial activity against Escherichia coli ATCC 35210 after 24 hr by microdilution test; assay type: functional; settings: ATCC 35210, 24 h; outline: as §1
Trichoderma viride [25] = test: Fungicidal activity against Trichoderma viride IAM 5061 after 72 hrs by serial subcultivation method; assay type: functional; settings: IAM 5061, 72 h
Pseudomonas aeruginosa [26] = test: Antibacterial activity against Pseudomonas aeruginosa ATCC 27853 after 24 hr by microdilution test; assay type: functional; settings: ATCC 27853, 24 h; outline: as §1
Micrococcus flavus [27] = test: Bactericidal activity against Micrococcus flavus ATCC 10240 after 72 hrs by serial subcultivation method; assay type: functional; settings: ATCC 10240, 72 h
Aspergillus niger [28] = test: Antifungal activity against Aspergillus niger ATCC 6275 after 72 hrs by serial dilution technique; assay type: functional; settings: ATCC 6275, 72 h; outline: as §2

SMILES | pIC50 [1] | MIC (Bacillus cereus [2]) [µM] | MBC (Escherichia coli [3]) [µM] | MBC (Listeria monocytogenes [4]) [µM] | MIC (Aspergillus flavus [5]) [µM] | MFC (Aspergillus flavus [6]) [µM] | MIC (Talaromyces funiculosus [7]) [µM] | MIC (Micrococcus flavus [8]) [µM] | MIC (Penicillium ochrochloron [9]) [µM] | MBC (Pseudomonas aeruginosa [10]) [µM] | MBC (Staphylococcus aureus [11]) [µM] | MFC (Aspergillus fumigatus [12]) [µM] | inhibition in vivo at 10 µmol/kg (Mus musculus [13]) [%] | inhibition [14] [%] | MIC (Staphylococcus aureus [15]) [µM] | MIC (Aspergillus fumigatus [16]) [µM] | MFC (Penicillium ochrochloron [17]) [µM] | MFC (Talaromyces funiculosus [18]) [µM] | MIC (Listeria monocytogenes [19]) [µM] | MFC (Aspergillus niger [20]) [µM] | other results
Cc1csc(/N=C2\NC(=O)/C(=C/c3ccccc3Cl)S2)n1 | 4.10 | 59.6 (≈ 20 µg/mL) | 119 (≈ 40 µg/mL) | 119 (≈ 40 µg/mL) | 20.9 (≈ 7.02 µg/mL) | 20.9 (≈ 7.02 µg/mL) | 17.9 (≈ 6.01 µg/mL) | 29.8 (≈ 10 µg/mL) | 14.9 (≈ 5 µg/mL) | 119 (≈ 40 µg/mL) | 119 (≈ 40 µg/mL) | 20.9 (≈ 7.02 µg/mL) | 43 | 97 | 59.6 (≈ 20 µg/mL) | 17.9 (≈ 6.01 µg/mL) | 20.9 (≈ 7.02 µg/mL) | 20.9 (≈ 7.02 µg/mL) | 119 (≈ 40 µg/mL) | 20.9 (≈ 7.02 µg/mL) | MIC (Trichoderma viride [21]): 17.9 µM (≈ 6.01 µg/mL); Activity (Mus musculus [22]): Non-toxic; MBC (Bacillus cereus [23]): 119 µM (≈ 40 µg/mL); MIC (Escherichia coli [24]): 119 µM (≈ 40 µg/mL); MFC (Trichoderma viride [25]): 20.9 µM (≈ 7.02 µg/mL); MIC (Pseudomonas aeruginosa [26]): 59.6 µM (≈ 20 µg/mL); MBC (Micrococcus flavus [27]): 59.6 µM (≈ 20 µg/mL); MIC (Aspergillus niger [28]): 14.9 µM (≈ 5 µg/mL)
O=C1N/C(=N\c2nc(-c3ccccc3)cs2)S/C1=C\c1ccc(Cl)cc1 | 4.27 | 25 (≈ 9.95 µg/mL) | 50 (≈ 19.9 µg/mL) | 100 (≈ 39.8 µg/mL) | 13.7 (≈ 5.45 µg/mL) | 27.3 (≈ 10.9 µg/mL) | 20.5 (≈ 8.16 µg/mL) | 25 (≈ 9.95 µg/mL) | 13.7 (≈ 5.45 µg/mL) | 100 (≈ 39.8 µg/mL) | 100 (≈ 39.8 µg/mL) | 27.3 (≈ 10.9 µg/mL) | 27.3 | 78 | 50 (≈ 19.9 µg/mL) | 13.7 (≈ 5.45 µg/mL) | 27.3 (≈ 10.9 µg/mL) | 27.3 (≈ 10.9 µg/mL) | 50 (≈ 19.9 µg/mL) | 27.3 (≈ 10.9 µg/mL) | MIC (Trichoderma viride [21]): 13.7 µM (≈ 5.45 µg/mL); Activity (Mus musculus [22]): Non-toxic; MBC (Bacillus cereus [23]): 50 µM (≈ 19.9 µg/mL); MIC (Escherichia coli [24]): 50 µM (≈ 19.9 µg/mL); MFC (Trichoderma viride [25]): 27.3 µM (≈ 10.9 µg/mL); MIC (Pseudomonas aeruginosa [26]): 50 µM (≈ 19.9 µg/mL); MBC (Micrococcus flavus [27]): 25 µM (≈ 9.95 µg/mL); MIC (Aspergillus niger [28]): 13.7 µM (≈ 5.45 µg/mL)
